Measurements taken from ChEMBL document CHEMBL1127075, “Structural modification of 5-aryl-2,3-dihydroimidazo[2,1-a]isoquinoline platelet activating factor receptor antagonists” (J Med Chem, 1993).

What was measured:
[1] = target: Platelet-activating factor receptor (Homo sapiens, UniProt P25105); test: In vitro PAF antagonistic activity by determining [3H]PAF binding to the PAF-receptor of human platelets
Procedure, shortened: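 Human platelets incubated with [3H]PAF; free ligand removed by centrifugation, bound radioactivity counted 1 min by liquid scintillation. Specific binding = total minus nonspecific binding (0.37 mM unlabeled PAF).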

Cavia porcellus [2] = test: In vivo PAF induced hemoconcentration tested in guinea pig at 20 mg/kg dose; assay type: functional
Procedure, shortened: (§1)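 Anesthetized guinea pigs given compound po in H2O at 20 mg/kg, 2 h before iv PAF (0.05 mg/kg); percent inhibition of bronchoconstriction (Konzett-Rosler) or hemoconcentration, three to five animals.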

Cavia porcellus [3] = test: In vivo PAF induced bronchoconstriction tested in guinea pig at 20 mg/kg dose; assay type: functional; procedure, shortened: as §1
Cavia porcellus [4] = test: In vivo PAF induced hemoconcentration tested in guinea pig; assay type: functional
Procedure, shortened: (§2)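 Anesthetized guinea pigs, compound given po in H2O 2 h before iv PAF challenge (0.05 mg/kg); bronchoconstriction (Konzett-Rosler) and hemoconcentration measured. ED50 from dose-response curves, at least five doses, four to seven animals per dose.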

Cavia porcellus [5] = test: In vivo PAF induced bronchoconstriction tested in guinea pig; assay type: functional; procedure, shortened: as §2

Chain of Platelet-activating factor receptor (P25105 whole entry): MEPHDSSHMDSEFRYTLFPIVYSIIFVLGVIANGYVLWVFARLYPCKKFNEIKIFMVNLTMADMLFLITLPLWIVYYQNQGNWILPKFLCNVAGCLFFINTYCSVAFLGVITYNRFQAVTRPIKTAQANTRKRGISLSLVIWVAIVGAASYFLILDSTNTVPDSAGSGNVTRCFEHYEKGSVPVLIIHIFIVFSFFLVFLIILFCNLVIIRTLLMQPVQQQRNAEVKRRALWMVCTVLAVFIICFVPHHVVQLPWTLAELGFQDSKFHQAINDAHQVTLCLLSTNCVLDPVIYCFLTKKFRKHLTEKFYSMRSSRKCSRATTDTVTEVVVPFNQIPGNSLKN

SMILES | IC50 [1] [nM] | inhibition in vivo at 20 mg/kg (Cavia porcellus [2]) [%] | inhibition in vivo at 20 mg/kg (Cavia porcellus [3]) [%] | ED50 (Cavia porcellus [4]) [mg/kg] | ED50 (Cavia porcellus [5]) [mg/kg]
COc1cc(CCc2ccc(C3=Cc4ccccc4C4=NC(C)(C)CN34)cc2)cc(OC)c1OC | 60 | 17.9 | 24 |  | 
COc1cc(CCc2ccc(-c3cc4ccccc4c4nc(C)cn34)cc2)cc(OC)c1OC | 35000 |  |  |  | 
COc1cc(CCc2ccc(-c3cc4ccccc4c4nnc(C)n34)cc2)cc(OC)c1OC | 9500 |  |  |  | 
COc1cc(CCc2ccc(-c3cc4ccccc4c4nccn34)cc2)cc(OC)c1OC | 89000 |  |  |  | 
COc1cc(CCc2ccc(C3=Cc4ccccc4C4=NCCN34)cc2)cc(OC)c1OC |  |  |  | 5 | 4.2

More lines, main results first:

IC50 [1] [nM] | SMILES | inhibition in vivo at 20 mg/kg (Cavia porcellus [2]) [%] | inhibition in vivo at 20 mg/kg (Cavia porcellus [3]) [%] | ED50 (Cavia porcellus [4]) [mg/kg] | ED50 (Cavia porcellus [5]) [mg/kg]
500 | COc1cc(CCc2ccc(C3=Cc4ccccc4C4=NCC(C)(C)CN34)cc2)cc(OC)c1OC | 23 | 17 |  | 
40 | COc1cc(CCc2ccc(C3=Cc4ccccc4C4=NCCCN34)cc2)cc(OC)c1OC |  |  | 3 | 4.7
50 | COc1cc(CCc2ccc(C3=Cc4oc(C)cc4C4=NCCN34)cc2)cc(OC)c1OC |  |  | 10 | > 10
220 | COc1cc(CCc2ccc(C3=Cc4ccccc4C4=NC(C)CN34)cc2)cc(OC)c1OC (stereo unspecified) |  |  | 10 | 16
10 | COc1cc(CCc2ccc(C3=Cc4ccsc4C4=NCCN34)cc2)cc(OC)c1OC |  |  | 1.1 | 0.8
1140 | COc1cc(CCc2ccc(C3=Nc4ccccc4C4=NCCN34)cc2)cc(OC)c1OC |  |  | 31.9 | 31.4
